In ChEMBL document CHEMBL1122519, “Bispyridinamines: a new class of topical antimicrobial agents as inhibitors of dental plaque” (1984):

Tests used:
[1] = test system: Escherichia coli; assay: Antimicrobial minimum inhibitory concentration against Escherichia coli AB1932-1; type: functional
Outline: (§1)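 Serial twofold tube dilution in tryptose phosphate broth. Each compound was prepared as a 1000 μg/mL aqueous stock and diluted in double-strength broth, then 2×10^5 cells were added. Tubes were incubated aerobically at 37 °C for 24 h. The MIC was taken as the lowest concentration with no visible growth.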

[2] = test system: Escherichia coli; assay: Minimum inhibitory concentration against Escherichia coli (Vogel); type: functional; outline: as §1
[3] = test system: Escherichia coli; assay: Antimicrobial minimum inhibitory concentration against Escherichia coli 100/B22; type: functional; outline: as §1
[4] = test system: Klebsiella pneumoniae; assay: Minimum inhibitory concentration against Klebsiella pneumonia 39645; type: functional; outline: as §1
[5] = test system: Proteus mirabilis; assay: Minimum antimicrobial inhibitory concentration against Proteus mirabilis MGH-1; type: functional; outline: as §1
[6] = test system: Pseudomonas aeruginosa; assay: Minimum antimicrobial inhibitory concentration against Pseudomonas aeruginosa MGH-2; type: functional; outline: as §1
[7] = test system: Staphylococcus aureus; assay: Minimum antimicrobial inhibitory concentration against Staphylococcus aureus; type: functional; outline: as §1
[8] = test system: Streptococcus mutans; assay: Minimum plaque inhibitory concentration using a standard test organism, Streptococcus mutans OMZ-61; type: functional, organism-based
Outline: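 Ceramic hydroxylapatite plates were soaked twice for 1 min each in compound at […] (aqueous), air-dried and rinsed, then hung in sucrose beef-extract medium (pH 7.0) inoculated with late-log S. mutans OMZ-61. Incubation was anaerobic at 37 °C for 24 h, and treatment plus reinoculation were repeated for a second 24 h. Plaque was stained with 1% FD&C Red No. 3 and scored visually. The value is the lowest concentration giving no plaque while medium growth matched control.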

| MIC [1] | MIC [2] | MIC [3] | MIC [4] | MIC [5] | MIC [6] | MIC [7] | SMILES | Concentration [8] |
| --- | --- | --- | --- | --- | --- | --- | --- | --- |
| – | > 62.5 mg/L | – | > 62.5 mg/L | > 125 mg/L | > 62.5 mg/L | 2 mg/L | Br.Br.N=c1ccn(CCCCCCCCCCCCn2ccc(=N)cc2)cc1 | > 1% |
| 15.6 mg/L | 31.3 mg/L | 15.6 mg/L | > 125 mg/L | > 125 mg/L | > 62.5 mg/L | 15.6 mg/L | Br.Br.Fc1ccc(N=c2ccn(CCCCCCn3ccc(=Nc4ccc(F)cc4)cc3)cc2)cc1 | > 1% |
| 31.3 mg/L | 31.3 mg/L | 31.3 mg/L | 125 mg/L | > 500 mg/L | 500 mg/L | 1 mg/L | Br.Br.c1cn(CCCCCCCCCn2ccc(=NC3CCCCC3)cc2)ccc1=NC1CCCCC1 | > 1% |
| 1 mg/L | 1 mg/L | 1 mg/L | 7.8 mg/L | 125 mg/L | 125 mg/L | 0.3 mg/L | Br.Br.CCCCC(CC)CN=c1ccn(CCCCCCCCCn2ccc(=NCC(CC)CCCC)cc2)cc1 (stereo unspecified) | 0.004% |
| 1 mg/L | 1 mg/L | 2 mg/L | 7.8 mg/L | > 125 mg/L | 125 mg/L | 0.6 mg/L | Br.Br.Clc1ccc(N=c2ccn(CCCCCCCCCn3ccc(=Nc4ccc(Cl)cc4)cc3)cc2)cc1 | > 1% |
| 7.8 mg/L | 15.6 mg/L | 15.6 mg/L | > 250 mg/L | > 250 mg/L | > 125 mg/L | 7.8 mg/L | CS(=O)(=O)O.CS(=O)(=O)O.Clc1ccc(N=c2ccn(CCCCn3ccc(=Nc4ccc(Cl)cc4)cc3)cc2)cc1 | > 1% |
| 7.8 mg/L | 31.3 mg/L | 7.8 mg/L | 125 mg/L | > 250 mg/L | > 125 mg/L | 0.5 mg/L | Br.Br.CCCCCCN=c1ccn(CCCCCCn2ccc(=NCCCCCC)cc2)cc1 | 1% |
| > 62.5 mg/L | 31.3 mg/L | 62.5 mg/L | > 62.5 mg/L | > 62.5 mg/L | > 62.5 mg/L | 7.8 mg/L | Br.Br.CCCCCCCCCCCCN=c1ccn(CCCCCCn2ccc(=NCCCCCCCCCCCC)cc2)cc1 | 0.1% |
| 7.8 mg/L | 62.5 mg/L | 31.3 mg/L | > 125 mg/L | > 125 mg/L | 125 mg/L | 1 mg/L | Br.Br.CCCCC(CC)CN=c1ccn(CCCCn2ccc(=NCC(CC)CCCC)cc2)cc1 (stereo unspecified) | > 1% |
| 31.3 mg/L | 125 mg/L | 125 mg/L | > 125 mg/L | > 125 mg/L | > 125 mg/L | 7.8 mg/L | Br.Br.Clc1ccc(N=c2ccn(CCCCCn3ccc(=Nc4ccc(Cl)cc4)cc3)cc2)cc1 | > 1% |
| 1 mg/L | 2 mg/L | 2 mg/L | 2 mg/L | 62.6 mg/L | 31.3 mg/L | 0.5 mg/L | CCCCCCCN=c1ccn(CCCCCCCCn2ccc(=NCCCCCCC)cc2)cc1.Cl.Cl | 0.1% |
| 2 mg/L | 2 mg/L | 2 mg/L | 3.9 mg/L | 125 mg/L | 125 mg/L | 0.4 mg/L | Br.Br.CCCCCCN=c1ccn(CCCCCCCCCn2ccc(=NCCCCCC)cc2)cc1 | > 1% |
| 125 mg/L | 3.9 mg/L | 3.9 mg/L | > 125 mg/L | > 125 mg/L | > 125 mg/L | 1 mg/L | Br.Br.Clc1ccc(N=c2ccn(CCCCCCCn3ccc(=Nc4ccc(Cl)cc4)cc3)cc2)cc1 | > 1% |
| 2 mg/L | 3.9 mg/L | 2 mg/L | 3.9 mg/L | > 125 mg/L | > 62.5 mg/L | 0.2 mg/L | CCCCCCCN=c1ccn(CCCCCCn2ccc(=NCCCCCCC)cc2)cc1.Cl.Cl | > 1% |
| 1 mg/L | 2 mg/L | 2 mg/L | 3.9 mg/L | 31.3 mg/L | 31.3 mg/L | 0.2 mg/L | Br.Br.CCCCCCN=c1ccn(CCCCCCCCCCn2ccc(=NCCCCCC)cc2)cc1 | > 1% |
| 7.8 mg/L | 2 mg/L | 3.9 mg/L | 3.9 mg/L | 7.8 mg/L | 7.8 mg/L | 1 mg/L | Br.Br.CCCCCCCCCCN=c1ccn(CCCCCCCCn2ccc(=NCCCCCCCCCC)cc2)cc1 | 0.01% |
| > 62.5 mg/L | > 62.5 mg/L | > 62.5 mg/L | > 62.5 mg/L | > 62.5 mg/L | > 62.5 mg/L | 31.3 mg/L | Br.Br.CCCCCCCCCCCCN=c1ccn(CCCCCCCCCCCCn2ccc(=NCCCCCCCCCCCC)cc2)cc1 | 0.1% |

| MIC [1] | MIC [2] | MIC [3] | MIC [4] | MIC [5] | MIC [6] | MIC [7] | SMILES | Concentration [8] |
| --- | --- | --- | --- | --- | --- | --- | --- | --- |
| 1 mg/L | 1 mg/L | 1 mg/L | 2 mg/L | 3.9 mg/L | 3.9 mg/L | 0.5 mg/L | Br.Br.CCCCC(CC)CN=c1ccn(CCCCCCCCCCCCn2ccc(=NCC(CC)CCCC)cc2)cc1 (stereo unspecified) | 0.004% |
| 125 mg/L | > 125 mg/L | > 125 mg/L | > 125 mg/L | > 125 mg/L | 125 mg/L | 7.8 mg/L | Br.Br.c1cn(CCCCCCCn2ccc(=NC3CCCCC3)cc2)ccc1=NC1CCCCC1 | > 1% |
| 15.6 mg/L | 7.8 mg/L | 15.6 mg/L | 31.3 mg/L | 7.8 mg/L | 15.6 mg/L | 2 mg/L | Br.Br.CCCCCCCCCCN=c1ccn(CCCCCCCCCCn2ccc(=NCCCCCCCCCC)cc2)cc1 | 0.01% |
| 3.9 mg/L | 31.3 mg/L | 7.8 mg/L | 31.3 mg/L | > 125 mg/L | 125 mg/L | 0.5 mg/L | Br.Br.CCCCCCCN=c1ccn(CCCCCn2ccc(=NCCCCCCC)cc2)cc1 | > 1% |
| 7.8 mg/L | 15.6 mg/L | 15.6 mg/L | > 125 mg/L | > 125 mg/L | > 125 mg/L | 0.2 mg/L | Br.Br.c1cn(CCCCCCCCCCn2ccc(=NC3CCCCC3)cc2)ccc1=NC1CCCCC1 | > 1% |
| 0.4 mg/L | 1.5 mg/L | 0.8 mg/L | 3 mg/L | 12.1 mg/L | 48.4 mg/L | 0.2 mg/L | Br.Br.CCCCC(CC)CN=c1ccn(CCCCCCCCCCn2ccc(=NCC(CC)CCCC)cc2)cc1 (stereo unspecified) | 0.003% |
| 125 mg/L | > 125 mg/L | > 125 mg/L | > 125 mg/L | > 125 mg/L | > 125 mg/L | 15.6 mg/L | Br.Br.c1cn(CCCCCCn2ccc(=NC3CCCCC3)cc2)ccc1=NC1CCCCC1 | > 1% |
| 31.3 mg/L | 62.5 mg/L | 62.5 mg/L | > 125 mg/L | > 125 mg/L | 250 mg/L | 3.9 mg/L | Br.Br.c1cn(CCCCCCCCn2ccc(=NC3CCCCC3)cc2)ccc1=NC1CCCCC1 | > 1% |
| 1 mg/L | 1 mg/L | 1 mg/L | 2 mg/L | 15.6 mg/L | 3.9 mg/L | 1 mg/L | CCCCCCCCN=c1ccn(CCCCCCCCCn2ccc(=NCCCCCCCC)cc2)cc1.Cl.Cl | 0.003% |
| 3.9 mg/L | 15.6 mg/L | 15.6 mg/L | 500 mg/L | 500 mg/L | 500 mg/L | 3.9 mg/L | CS(=O)(=O)O.CS(=O)(=O)O.Clc1ccc(N=c2ccn(CCCCCCn3ccc(=Nc4ccc(Cl)cc4)cc3)cc2)cc1 | > 1% |
| – | 250 mg/L | – | 500 mg/L | > 500 mg/L | > 500 mg/L | 31.3 mg/L | Br.Br.N=c1ccn(CCCCCCCCCn2ccc(=N)cc2)cc1 | > 1% |
| 7.8 mg/L | 15.6 mg/L | 15.6 mg/L | > 62.5 mg/L | > 125 mg/L | > 62.5 mg/L | 2 mg/L | Br.Br.Fc1ccc(N=c2ccn(CCCCCCCCn3ccc(=Nc4ccc(F)cc4)cc3)cc2)cc1 | > 1% |
| 62.5 mg/L | 31.3 mg/L | > 62.5 mg/L | > 62.5 mg/L | 62.5 mg/L | > 62.5 mg/L | 7.8 mg/L | Br.Br.CCCCCCCCCCCCN=c1ccn(CCCCCCCCn2ccc(=NCCCCCCCCCCCC)cc2)cc1 | 0.1% |
| 3.9 mg/L | 3.9 mg/L | 3.9 mg/L | 7.8 mg/L | > 125 mg/L | 125 mg/L | 0.5 mg/L | Br.Br.CCCCC(CC)CN=c1ccn(CCCCCCCn2ccc(=NCC(CC)CCCC)cc2)cc1 (stereo unspecified) | > 1% |
| 31.3 mg/L | 125 mg/L | 62.5 mg/L | > 125 mg/L | > 250 mg/L | > 125 mg/L | 2 mg/L | Br.Br.CCCCCCN=c1ccn(CCCCCn2ccc(=NCCCCCC)cc2)cc1 | – |
| 62.5 mg/L | 125 mg/L | 125 mg/L | > 125 mg/L | > 125 mg/L | > 250 mg/L | 7.8 mg/L | Br.Br.CCCCCCN=c1ccn(CCCCn2ccc(=NCCCCCC)cc2)cc1 | – |

| SMILES | MIC [1] | MIC [2] | MIC [3] | MIC [4] | MIC [5] | MIC [6] | MIC [7] | Concentration [8] |
| --- | --- | --- | --- | --- | --- | --- | --- | --- |
| Br.Br.N=c1ccn(CCCCCCCCCCn2ccc(=N)cc2)cc1 | 31.3 mg/L | 62.5 mg/L | 62.5 mg/L | 250 mg/L | > 500 mg/L | 500 mg/L | 7.8 mg/L | > 1% |
